From PubChem BioAssay
PAFAH2 inh – inhibitors of human PAFAH2 | recombinant PAFAH2, FP-rhodamine activity probe, fluorescence polarization | inhibition, % at 3.39 µM | 340,000 compounds, 0.99% hits | AID 492956;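 active = inhibition above the mean over all tested compounds plus 3 SD, cut at about 30% in these data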;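 also: inhibitors block probe labeling of enzyme so polarization drops; 0% = enzyme with DMSO and 100% = wells lacking PAFAH2 protein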
PAFAH1B2 inh – inhibitors of human PAFAH1B2. recombinant PAFAH1B2, FP-rhodamine activity probe, fluorescence polarization. inhibition, % at 3.39 µM. 340,000 compounds, 1.2% hits;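 active = inhibition above the mean of all tested compounds plus 3 SD, cut at about 24% in these data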;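 also: 0% = enzyme with DMSO and 100% = wells lacking PAFAH1B2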
RBBP9 inhibitor – inhibitors of human serine hydrolase RBBP9; O75884; recombinant RBBP9, FP-Rh probe fluorescence polarization; inhibition, % at 7.94 µM; 220,000 compounds, 0.2% hits; AID 1515;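 active = inhibition above the campaign mean of all tested compounds plus 3 SD, cut at about 14% in these data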;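 also: plate controls were DMSO wells with RBBP9 for no effect and wells lacking RBBP9 protein for full effect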
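Test system: recombinant human RBBP9. Quantity: 2.5 µM RBBP9 dispensing solution, before mixing. Detection: FP readout at 525/598 nm. Reagent: Serine-hydrolase probe FP-Rh, 375 nM pre-mixing. Measure: % inhibition. Control set: DMSO-treated enzyme wells and wells lacking RBBP9. Buffer or medium: Tris-NaCl-Pluronic buffer, pH 8.0. Times: preincubation 30 min plus labeling 45 min at 25 °C.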
pPAFAH inh – inhibitors of human plasma PAF acetylhydrolase (pPAFAH) | Q13093 | recombinant pPAFAH, FP-rhodamine probe fluorescence polarization | inhibition, % at 3.39 µM | 330,000 compounds, 1.5% hits | AID 463082;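 active = inhibition above the mean inhibition across the screen plus 3 SD, cut at about 25% in these data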;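 also: inhibitors block binding of the rhodamine activity-based probe so polarization drops; 0% = enzyme with DMSO and 100% = wells lacking pPAFAH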
Target sequence (Q13093 whole entry, looked up): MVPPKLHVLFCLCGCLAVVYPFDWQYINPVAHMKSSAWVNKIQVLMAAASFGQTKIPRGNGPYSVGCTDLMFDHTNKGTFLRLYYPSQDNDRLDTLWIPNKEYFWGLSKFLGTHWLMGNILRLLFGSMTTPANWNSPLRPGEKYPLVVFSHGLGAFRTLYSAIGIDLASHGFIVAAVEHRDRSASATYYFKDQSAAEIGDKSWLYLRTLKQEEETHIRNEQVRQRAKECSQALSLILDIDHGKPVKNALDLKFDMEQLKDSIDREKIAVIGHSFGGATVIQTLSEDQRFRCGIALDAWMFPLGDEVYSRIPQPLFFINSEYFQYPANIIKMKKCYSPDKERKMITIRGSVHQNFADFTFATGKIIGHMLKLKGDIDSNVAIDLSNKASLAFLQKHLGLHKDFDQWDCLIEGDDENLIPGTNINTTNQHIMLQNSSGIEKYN
PAFAH1B3 FP inh – blocks human PAF acetylhydrolase 1B catalytic subunit 3. Q15102. recombinant PAFAH1B3, FP-rhodamine probe, fluorescence polarization. inhibition, % at 3.39 µM. 340,000 compounds, 0.28% hits;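 active = inhibition above the screen-wide average of all tested compounds plus 3 SD, cut at about 25% in these data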;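 also: 0% = enzyme with DMSO only and 100% = wells lacking PAFAH1B3 protein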
pPAFAH confirm – confirmation of human plasma PAF acetylhydrolase (pPAFAH) inhibitors; AID 463230; 2,300 compounds, 72% hits; inhibition, % at 3.39 µM; shares compounds with pPAFAH inh; recombinant pPAFAH, FP-Rh probe fluorescence polarization;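 active = mean inhibition of the triplicate above the hit cutoff set for the earlier primary screen, cut at about 25% in these data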;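 also: 0% = enzyme with DMSO and 100% = wells lacking pPAFAH enzyme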
PAFAH2 FP conf – confirmation of human PAFAH2 inhibitors | 2,300 compounds, 65% hits | shares compounds with PAFAH2 inh | recombinant PAFAH2, FP-rhodamine activity probe, fluorescence polarization | inhibition, % at 3.39 µM;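 active = mean inhibition over three repeats above a set limit taken from the earlier primary screen, cut at about 30% in these data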;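 also: inhibitor blocks binding of rhodamine activity probe so polarization falls; 0% = enzyme with DMSO and 100% = wells lacking PAFAH2 protein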
Active calls of the source: *. This is a sample that favours compounds with a hit; in the whole collection about 2.7% have one here.

Results for CCOc1c(Cl)cc(C(=O)Nc2ccccc2C(=O)O)cc1Cl ?
PAFAH2 inh: 1; PAFAH1B2 inh: 1; RBBP9 inhibitor: -2; pPAFAH inh: 3; PAFAH1B3 FP inh: 5

What do the screens show for `CCCCNC(=O)COC(=O)c1ccc(Cl)c(S(=O)(=O)N2CCCC2)c1`?
PAFAH2 inh: 44*; PAFAH1B2 inh: 4; RBBP9 inhibitor: -4; pPAFAH inh: 13; PAFAH1B3 FP inh: 9; PAFAH2 FP conf: 21

Results for CCOc1cc(C(=O)NC(=S)Nc2ccc(Cl)c(C(=O)O)c2)cc(OCC)c1OCC ?
PAFAH2 inh: 6; PAFAH1B2 inh: 7; RBBP9 inhibitor: -6; pPAFAH inh: 1; PAFAH1B3 FP inh: 1

What do the screens show for `Cc1ccc(-c2csc(/C(C#N)=C(\O)CCl)n2)cc1`?
PAFAH2 inh: 33*; PAFAH1B2 inh: -4; RBBP9 inhibitor: -5; PAFAH1B3 FP inh: 0; PAFAH2 FP conf: 31*

Results for CCNC(=S)NNC(=O)c1ccccn1 ?
PAFAH2 inh: -7; PAFAH1B2 inh: 7; RBBP9 inhibitor: 1; pPAFAH inh: -2; PAFAH1B3 FP inh: 10

What do the screens show for `O=C(COC(=O)/C=C/c1cccs1)Nc1cccc(S(=O)(=O)N2CCCC2)c1`?
PAFAH2 inh: 64*; PAFAH1B2 inh: 1; RBBP9 inhibitor: -13; pPAFAH inh: 5; PAFAH1B3 FP inh: 11; PAFAH2 FP conf: 57*

How did CCc1cc(=O)oc2cc(C)c(CN3CCCC3)c(O)c12 do in these assays?
PAFAH2 inh: 23; PAFAH1B2 inh: 2; RBBP9 inhibitor: -3; pPAFAH inh: 64*; PAFAH1B3 FP inh: -4; pPAFAH confirm: 21

How did COCCN1C=C2C(=O)C(C)(OC(=O)CCc3ccccc3)C(=O)C=C2C=C1c1ccc(C#N)cc1 (stereo not given) do in these assays?
PAFAH2 inh: 6; PAFAH1B2 inh: -2; pPAFAH inh: 5; PAFAH1B3 FP inh: 1

What do the screens show for `O=C(OCC(=O)N1CCc2ccccc2C1)c1ccc(O)cc1`?
PAFAH2 inh: 47*; PAFAH1B2 inh: 10; pPAFAH inh: 3; PAFAH1B3 FP inh: 11; PAFAH2 FP conf: 30*

How did O=c1oc(-c2cccs2)nc2sc3c(c12)CCCC3 do in these assays?
PAFAH2 inh: 42*; PAFAH1B2 inh: -1; RBBP9 inhibitor: -1; pPAFAH inh: 6; PAFAH1B3 FP inh: 11; PAFAH2 FP conf: 38*

How did COC(=O)N/N=C/c1cn(CCOc2cccc(OC)c2)c2ccccc12 do in these assays?
PAFAH2 inh: 1; PAFAH1B2 inh: 0; pPAFAH inh: 23; PAFAH1B3 FP inh: 9

What do the screens show for `O=C1NC(=O)/C(=C/c2ccccc2OCc2ccccc2)S1`?
PAFAH2 inh: 5; PAFAH1B2 inh: 16; RBBP9 inhibitor: -5; pPAFAH inh: 3; PAFAH1B3 FP inh: 10

Results for COc1cc(NS(=O)(=O)c2ccc(Nc3nc(-c4cccc([N+](=O)[O-])c4)cs3)cc2)nc(OC)n1 ?
PAFAH2 inh: 43*; PAFAH1B2 inh: 17; RBBP9 inhibitor: 1; pPAFAH inh: 47*; PAFAH1B3 FP inh: 16; pPAFAH confirm: 69*; PAFAH2 FP conf: 27

How did Cc1ccccc1NC(=O)COC(=O)c1ccc(S(C)(=O)=O)c([N+](=O)[O-])c1 do in these assays?
PAFAH2 inh: 39*; PAFAH1B2 inh: 1; RBBP9 inhibitor: -3; pPAFAH inh: 11; PAFAH1B3 FP inh: -2; PAFAH2 FP conf: 13

What do the screens show for `COc1cccc(-n2c(SCc3cc(=O)oc4cc(O)c(O)cc34)nc3ccccc3c2=O)c1`?
PAFAH2 inh: 64*; PAFAH1B2 inh: 2; RBBP9 inhibitor: -18; pPAFAH inh: 94*; PAFAH1B3 FP inh: 16; pPAFAH confirm: 92*; PAFAH2 FP conf: 54*

What do the screens show for `COc1ccc(C(C[N+](=O)[O-])c2c(C)[nH]n(-c3ccccc3)c2=O)cc1` (stereo not given)?
PAFAH2 inh: 1; PAFAH1B2 inh: 9; pPAFAH inh: -1; PAFAH1B3 FP inh: 5

What do the screens show for `Cc1cc(NC(=O)CN2C(=O)NC(C)(c3ccc(Cl)cc3Cl)C2=O)no1` (stereo not given)?
PAFAH2 inh: 7; PAFAH1B2 inh: 5; pPAFAH inh: 3; PAFAH1B3 FP inh: 8
